Reference: ChEMBL document CHEMBL1139225, “Metabolism-based identification of a potent thrombin receptor antagonist” (J Med Chem, 2007)
≈ marks a conversion by molar mass, not a printed value. Values belong to the molecule of their own block, whether it stands above or below them.

How the values were obtained:
[1] = target: T1, Proteinase-activated receptor 1 (Homo sapiens, UniProt P25116); test: Displacement of [3H]haTRAP from PAR1 in human platelet membrane; format: cell membranes
T1 sequence (P25116 whole entry): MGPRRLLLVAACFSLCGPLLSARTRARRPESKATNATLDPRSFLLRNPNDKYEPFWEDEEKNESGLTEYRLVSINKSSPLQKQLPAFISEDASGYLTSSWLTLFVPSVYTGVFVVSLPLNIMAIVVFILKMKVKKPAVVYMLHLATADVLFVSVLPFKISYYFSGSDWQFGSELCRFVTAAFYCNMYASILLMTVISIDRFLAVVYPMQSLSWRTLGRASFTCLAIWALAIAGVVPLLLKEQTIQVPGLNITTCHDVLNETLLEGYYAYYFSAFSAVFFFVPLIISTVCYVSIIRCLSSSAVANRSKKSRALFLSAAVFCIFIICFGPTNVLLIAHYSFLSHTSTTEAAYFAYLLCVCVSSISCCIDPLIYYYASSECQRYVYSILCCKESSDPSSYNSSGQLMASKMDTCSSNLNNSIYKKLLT

[2] = Solubility of the compound; format: physicochemical
[3] = AUC (0-6h) in rat at 10 mg/kg, po; format: ADME, organism-based; set-up: time < 6 hr, dose 10 mg/kg, route oral; details: plasma
How it was run: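 Rat oral pharmacokinetics at 10 mg/kg dosed in 20% HPβCD. Plasma exposure was reported as AUC(0-6).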

[4] = AUC (0-24h) in cynomolgus monkey at 1 mg/kg, po; format: ADME, organism-based, Macaca fascicularis; set-up: time < 24 hr, dose 1 mg/kg, route oral; details: plasma
How it was run: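 Cynomolgus monkeys received a single oral dose of 1 mg/kg in 20% HPβCD. Blood levels were followed at various time points afterwards.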

Rattus norvegicus [5] = test: Increase in liver to body weight ratio in Sprague-Dawley rat at 100 mg/kg, po; format: functional
How it was run: (§1)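 Ten-day enzyme induction study. Fed male Sprague Dawley rats, four per group, were dosed orally once daily at 100 or 300 mg/kg in 0.4% methylcellulose. Liver/body weight ratio, spectral cytochrome P450, and CYP1A and CYP2B levels were expressed relative to a control group.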

[6] = Cmax in Sprague-Dawley rat at 300 mg/kg, po after 10 days; format: ADME, organism-based; set-up: dose 300 mg/kg, route oral; details: in vivo
How it was run: (§2)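 Fed male Sprague Dawley rats, four per group, given the compound orally once daily for 10 consecutive days in 0.4% methylcellulose (100 and 300 mg/kg groups). On day 1 and day 10, plasma concentrations of parent and hydroxylated metabolites were measured at 1, 2, 4, 8, 12 and 24 h, giving AUC(0-24 h) and Cmax.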

Rattus norvegicus [7] = test: Increase in hepatic enzyme CYP1A in Sprague-Dawley rat at 300 mg/kg, po; format: functional; how it was run: as §1
Rattus norvegicus [8] = test: Increase in hepatic enzyme CYP2B in Sprague-Dawley rat at 300 mg/kg, po; format: functional; how it was run: as §1
Rattus norvegicus [9] = test: Increase in hepatic enzyme CYP2B in Sprague-Dawley rat at 100 mg/kg, po; format: functional; how it was run: as §1
[10] = AUC (0-24h) in Sprague-Dawley rat at 300 mg/kg, po after 1 day; format: ADME, organism-based; set-up: time < 24 hr, dose 300 mg/kg, route oral; details: plasma; how it was run: as §2
Rattus norvegicus [11] = test: Increase in liver to body weight ratio in Sprague-Dawley rat at 300 mg/kg, po; format: functional; how it was run: as §1
Rattus norvegicus [12] = test: Increase in hepatic enzyme CYP1A in Sprague-Dawley rat at 100 mg/kg, po; format: functional; how it was run: as §1
[13] = AUC (0-24h) in Sprague-Dawley rat at 300 mg/kg, po after 10 days; format: ADME, organism-based; set-up: time < 24 hr, dose 300 mg/kg, route oral; details: plasma; how it was run: as §2
[14] = Cmax in Sprague-Dawley rat at 300 mg/kg, po after 1 day; format: ADME, organism-based; set-up: dose 300 mg/kg, route oral; details: in vivo; how it was run: as §2

Structure (SMILES): C[C@H]1OC(=O)[C@@H]2C[C@H]3[C@@H](CCCC3(F)F)[C@H](/C=C/c3ccc(-c4cccc(C(F)(F)F)c4)cn3)[C@H]12
solubility [2]: 5 µM (≈ 2.46 µg/mL)
IC50 [1]: 53 nM
AUC(0-t) at 6 h [3]: 1200 ng·h/mL

Structure (SMILES): C[C@H]1OC(=O)[C@@H]2C[C@@H]3CC(=O)CC[C@H]3[C@H](/C=C/c3ccc(-c4cccc(C(F)(F)F)c4)cn3)[C@H]12
AUC(0-t) at 24 h [4]: 31 ng·h/mL

Structure (SMILES): C[C@H]1OC(=O)[C@@H]2C[C@@H]3C[C@H](O)CC[C@H]3[C@H](/C=C/c3ccc(-c4cccc(Cl)c4)cn3)[C@H]12
IC50 [1]: 38.5 nM

Structure (SMILES): C[C@H]1OC(=O)[C@@H]2C[C@@H]3C[C@H](O)CC[C@H]3[C@H](/C=C/c3ccc(-c4cccc(F)c4)cn3)[C@H]12
IC50 [1]: 28 nM

Structure (SMILES): Cc1cccc(-c2ccc(/C=C/[C@H]3[C@@H]4CCC(F)(F)C[C@H]4C[C@H]4C(=O)O[C@H](C)[C@@H]34)nc2)c1
IC50 [1]: 80 nM

Structure (SMILES): Cc1cccc(-c2ccc(/C=C/[C@H]3[C@@H]4CC[C@@H](O)C[C@H]4C[C@H]4C(=O)O[C@H](C)[C@@H]34)nc2)c1
IC50 [1]: 147 nM

Structure (SMILES): Cc1ccc(-c2ccc(/C=C/[C@H]3[C@@H]4CC[C@@H](O)C[C@H]4C[C@H]4C(=O)O[C@H](C)[C@@H]34)nc2)cc1
IC50 [1]: 1370 nM

More lines, main results first:

IC50 [1]: 16.5 nM
Structure (SMILES): C[C@H]1OC(=O)[C@@H]2C[C@@H]3C[C@H](O)CC[C@H]3[C@H](/C=C/c3ccc(-c4cccc(Cl)c4Cl)cn3)[C@H]12

IC50 [1]: 28 nM
Structure (SMILES): C[C@H]1OC(=O)[C@@H]2C[C@H]3[C@@H](CCC[C@H]3O)[C@H](/C=C/c3ccc(-c4cccc(C(F)(F)F)c4)cn3)[C@H]12

IC50 [1]: 845 nM
Structure (SMILES): C[C@H]1OC(=O)[C@@H]2C[C@@H]3CC[C@H](O)C[C@H]3[C@H](/C=C/c3ccc(-c4cccc(C(F)(F)F)c4)cn3)[C@H]12

Cmax [6]: 17000 ng/mL
AUC(0-t) at 24 h [10]: 35000 ng·h/mL
AUC at 24 h [13]: 21000 ng·h/mL
Cmax [14]: 29000 ng/mL
Structure (SMILES): C[C@H]1OC(=O)[C@@H]2C[C@@H]3CCCC[C@H]3[C@H](/C=C/c3ccc(-c4cccc(C(F)(F)F)c4)cn3)[C@H]12
Activity (Rattus norvegicus [5]): 10%
Activity (Rattus norvegicus [7]): 3.6
Activity (Rattus norvegicus [8]): 21
Activity (Rattus norvegicus [9]): 2.5
Activity (Rattus norvegicus [11]): 34%
Activity (Rattus norvegicus [12]): 1.8

IC50 [1]: 97 nM
Structure (SMILES): C[C@H]1OC(=O)[C@@H]2C[C@@H]3C[C@H](O)CC[C@H]3[C@H](/C=C/c3ccc(-c4cc(Cl)ccc4Cl)cn3)[C@H]12
